# Assay results: PubChem BioAssay AID588678 (Southern Research Specialized Biocontainment Screening …, 2011)
# pIC50: −log10 of the molar value. Activity calls are given as the source filed them.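 Rule for the calls: active = inhibition of 30% or more at any tested concentration; inactive = the rest.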
# Target: M18 aspartyl aminopeptidase (Plasmodium falciparum 3D7)
# Experiment: PfM18AAP inhibitors, dose response, biochemical, QFRET fluorogenic substrate (AID 588678)
# Conditions: recombinant PFM18AAP, H-Glu-NHMec fluorogenic substrate cleavage
# Outline: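 assay system = recombinant PFM18AAP enzyme | quantity = enzyme 5 µg/mL | schedule = enzyme reaction with compounds, 90 min at room temperature | technique = fluorescence, ex 370 nm, em 460 nm | evaluation = % inhibition and fitted IC50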
row,SMILES,pIC50
1,Cc1c(-c2ccccc2)[nH]c(-c2ccc(O)c(O)c2)[n+]1O,4.77
2,Oc1ccc(CCNc2cccc3ccccc23)cc1O,5.27
3,Oc1ccc(CCNC2CCN(Cc3ccccc3)CC2)cc1O,4.58
4,Oc1ccc(CCN2CCc3ccccc3C2)cc1O,4.65
5,Oc1ccc(CCNC(c2ccccc2)c2ccccc2)cc1O,4.98
6,CN(CCc1ccc(O)c(O)c1)c1ccnc2ccccc12,5.31
7,O=S1(=O)c2ccccc2-c2cc(-c3nc(-c4ccc(O)c(O)c4)[nH]c3-c3ccccc3)ccc21,4.77
8,Oc1ccc(CCNc2ccc3ccccc3c2)cc1O,4.94
9,Cc1ccc(-c2nc(-c3ccc(O)c(O)c3)cs2)cc1,5.02
10,Nc1cc(C(=O)c2ccccc2)ccc1O,4.29
11,Cc1nc(NCCc2ccc(O)c(O)c2)c2c3c(sc2n1)CCC3,4.86
12,Oc1ccc(CCNc2cncc3ccccc23)cc1O,4.94
13,CC(C)(C)C(=O)OCc1nc(-c2ccc(O)c(O)c2)cs1,4.88
14,O=C1OCCN1CCc1nc(-c2ccc(O)c(O)c2)cs1,5.09
15,Oc1ccc(-c2csc(Cc3cc4ccccc4[nH]3)n2)cc1O,4.90
16,CCC(C)c1ccc(N)c(O)c1 (stereo not drawn),4.71
17,COc1ccc2c(c1)C(=O)C(N)CC2 (stereo not drawn),4.13
18,O=c1ccc2cc(O)c(O)cc2o1,4.35
19,Oc1ccc(CCNc2c3c(nc4ccccc24)CCCC3)cc1O,4.99
20,O=c1cc(CN2CCN(Cc3ccccc3)CC2)c2ccc(O)c(O)c2o1,4.31
21,CCOc1cccc(-c2nc(-c3ccc(O)c(O)c3)cs2)c1,5.02
22,Oc1ccc(CCCNc2c3ccccc3nc3ccccc23)cc1O,4.56
23,CN(CCc1ccc(O)c(O)c1)c1ccncc1,5.08

# Same assay, conditions: recombinant PFM18AAP, H-Glu-NHMec fluorogenic substrate cleavage; at 50 µM (top of the series)
row,SMILES,inhibition
1,O=C(O)CCCNc1c2ccccc2nc2ccccc12,inactive
2,O=C(O)CCCCNc1c2ccccc2nc2ccccc12,inactive
3,O=C1c2ccc3c4c(ccc(c24)C(=O)N1O)CC3,inactive

# Same assay, conditions: recombinant PFM18AAP, H-Glu-NHMec fluorogenic substrate cleavage; at 100 µM (top of the series)
row,SMILES,inhibition
1,Cc1c(OCc2ccccc2)c(=O)ccn1CCNc1c2ccccc2nc2ccccc12,inactive
2,O=C(c1ccco1)N1CCN(Cc2cc(=O)c(O)co2)CC1,inactive
3,Cc1c(O)c(=O)ccn1CCNc1c2ccccc2nc2ccccc12,inactive
4,CCC(C)C(=O)Nc1ccccc1N (stereo not drawn),inactive
5,COc1ccc(CCNc2c3ccccc3nc3ccccc23)cc1,inactive
6,O=C(c1ccco1)N1CCN(Cc2cc(=O)c(O)c[nH]2)CC1,inactive
7,COc1cccc(-c2nc(-c3ccc(OC)c(OC)c3)cs2)c1,inactive
8,Oc1ccc(CCNc2c3ccccc3nc3ccccc23)cc1,inactive
9,COc1ccc(CNc2c3ccccc3nc3ccccc23)cc1OC,inactive
10,COc1cccc(CCNc2c3ccccc3nc3ccccc23)c1,inactive
11,COc1ccc(-c2csc(-c3ccccc3OC)n2)cc1OC,inactive
12,O=c1cc(CO)oc(CN2CCCCC2)c1O,inactive
13,NCCNc1c2ccccc2nc2ccccc12,inactive
14,O=c1ccn(CCNc2c3ccccc3nc3ccccc23)cc1OCc1ccccc1,inactive
15,COc1ccc(-c2nc(-c3ccccc3)c(-c3ccccc3)[nH]2)cc1OC,inactive
16,NCc1cc2c3c(c(=O)oc2c(O)c1O)CCC3,inactive
17,CCC(C)C(=O)Nc1ccccc1O (stereo not drawn),inactive
18,Oc1ccc(CNc2c3ccccc3nc3ccccc23)cc1O,inactive

# Now from value to molecule:
row,inhibition,SMILES
1,inactive,COc1ccc(CCCNc2c3ccccc3nc3ccccc23)cc1OC
2,inactive,COc1ccc(CCNC2CCN(C)CC2)cc1OC
3,inactive,COc1ccc(CCN(C)c2c3ccccc3nc3ccccc23)cc1OC
4,inactive,COc1ccc(CCN2CCN(C)CC2)cc1OC
5,inactive,COc1ccc(CCNc2cncc3ccccc23)cc1OC
6,inactive,COc1ccc(CCNC2CCN(Cc3ccccc3)CC2)cc1OC
7,inactive,COc1ccc(CCN(C)c2ccnc3ccccc23)cc1OC
8,inactive,COc1ccc(CC(=O)O)cc1OC
9,inactive,COc1ccc(-c2csc(-c3ccccc3)n2)cc1OC
10,inactive,COc1ccc(CCN2CCc3ccccc3C2)cc1OC
11,inactive,COc1ccc(CCNc2ccc3ccccc3c2)cc1OC
12,inactive,COc1ccc(CCN(C)CCc2ccccc2)cc1OC
13,inactive,COc1ccc(CCNc2cccc3ccccc23)cc1OC
14,inactive,COc1ccc(CCNc2c3ccccc3nc3ccccc23)cc1OC
15,inactive,COc1ccc(CCNc2ccnc3ccccc23)cc1OC
16,inactive,COc1ccc(CCN(C)c2ccncc2)cc1OC
17,inactive,COc1ccc(CCC(=O)O)cc1OC
18,inactive,COc1ccc(CCNc2ccncc2)cc1OC
19,inactive,COc1ccc(CCNc2c3c(nc4ccccc24)CCCC3)cc1OC
